Data: ChEMBL document CHEMBL4052759, “Discovery of DS79182026: A potent orally active hepcidin production inhibitor” (Bioorg Med Chem Lett, 2017)

Tests used:
[1] = target: Mitogen-activated protein kinase kinase kinase kinase 2 (Homo sapiens) (UniProt Q12851); assay: Inhibition of GCK (unknown origin) at 0.49 uM relative to control
[2] = target: Ephrin type-A receptor 8 (Homo sapiens) (UniProt P29322); assay: Inhibition of EPHA8 (unknown origin) at 0.49 uM relative to control
[3] = tested on: Proto-oncogene tyrosine-protein kinase receptor Ret (Homo sapiens), P07949 [V804L]; assay: Inhibition of Ret V804L mutant (unknown origin) at 0.49 uM relative to control
[4] = target: High affinity nerve growth factor receptor (Homo sapiens) (UniProt P04629); assay: Inhibition of TRKA (unknown origin) at 0.49 uM relative to control
High affinity nerve growth factor receptor (Homo sapiens), sequence (P04629 33-796 limits assumed): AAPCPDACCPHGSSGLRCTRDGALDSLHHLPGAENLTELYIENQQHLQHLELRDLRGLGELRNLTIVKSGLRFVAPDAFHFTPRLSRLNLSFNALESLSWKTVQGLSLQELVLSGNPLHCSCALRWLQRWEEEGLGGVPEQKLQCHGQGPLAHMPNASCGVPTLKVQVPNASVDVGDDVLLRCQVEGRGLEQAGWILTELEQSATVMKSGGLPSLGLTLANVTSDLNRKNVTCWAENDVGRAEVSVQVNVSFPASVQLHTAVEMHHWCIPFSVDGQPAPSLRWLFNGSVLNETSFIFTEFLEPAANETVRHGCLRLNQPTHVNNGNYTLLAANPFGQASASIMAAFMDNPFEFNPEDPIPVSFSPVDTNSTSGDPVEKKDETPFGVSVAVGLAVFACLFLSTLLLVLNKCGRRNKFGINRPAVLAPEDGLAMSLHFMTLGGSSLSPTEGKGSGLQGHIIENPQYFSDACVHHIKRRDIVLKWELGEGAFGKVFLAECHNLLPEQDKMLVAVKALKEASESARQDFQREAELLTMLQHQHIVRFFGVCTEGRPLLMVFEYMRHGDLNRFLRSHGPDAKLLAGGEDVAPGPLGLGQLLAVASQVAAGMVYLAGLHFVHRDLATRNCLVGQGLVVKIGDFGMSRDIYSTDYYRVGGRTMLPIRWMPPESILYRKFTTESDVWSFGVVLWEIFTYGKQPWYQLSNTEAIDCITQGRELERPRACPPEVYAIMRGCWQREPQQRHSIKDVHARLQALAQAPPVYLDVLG

[5] = target: Homeodomain-interacting protein kinase 4 (Homo sapiens) (UniProt Q8NE63); assay: Inhibition of HIPK4 (unknown origin) at 0.49 uM relative to control
[6] = target: Serine/threonine-protein kinase PAK 3 (Homo sapiens) (UniProt O75914); assay: Inhibition of PAK3 (unknown origin) at 0.49 uM relative to control
[7] = target: T1, Protein kinase C zeta type (Homo sapiens) (UniProt Q05513); assay: Inhibition of PKC-zeta (unknown origin) at 0.49 uM relative to control
T1 sequence (whole entry): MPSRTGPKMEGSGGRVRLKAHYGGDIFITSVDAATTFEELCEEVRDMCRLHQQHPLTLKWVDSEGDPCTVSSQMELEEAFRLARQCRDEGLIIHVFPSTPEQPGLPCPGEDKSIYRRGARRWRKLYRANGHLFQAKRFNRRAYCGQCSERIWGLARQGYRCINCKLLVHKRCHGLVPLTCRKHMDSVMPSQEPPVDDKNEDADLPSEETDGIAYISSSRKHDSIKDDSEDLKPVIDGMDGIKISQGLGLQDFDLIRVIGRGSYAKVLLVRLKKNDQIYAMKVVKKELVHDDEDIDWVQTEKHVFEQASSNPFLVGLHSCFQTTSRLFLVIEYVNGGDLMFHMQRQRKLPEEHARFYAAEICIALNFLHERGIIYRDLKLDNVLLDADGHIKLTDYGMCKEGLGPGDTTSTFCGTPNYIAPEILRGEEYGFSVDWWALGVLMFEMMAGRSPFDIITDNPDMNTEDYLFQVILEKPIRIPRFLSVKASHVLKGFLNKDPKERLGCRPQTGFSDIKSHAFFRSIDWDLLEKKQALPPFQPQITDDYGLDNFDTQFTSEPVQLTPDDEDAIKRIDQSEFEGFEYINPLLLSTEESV

[8] = target: RAC-gamma serine/threonine-protein kinase (Homo sapiens) (UniProt Q9Y243); assay: Inhibition of AKT3 (unknown origin) at 0.49 uM relative to control
RAC-gamma serine/threonine-protein kinase (Homo sapiens), sequence (Q9Y243 whole entry): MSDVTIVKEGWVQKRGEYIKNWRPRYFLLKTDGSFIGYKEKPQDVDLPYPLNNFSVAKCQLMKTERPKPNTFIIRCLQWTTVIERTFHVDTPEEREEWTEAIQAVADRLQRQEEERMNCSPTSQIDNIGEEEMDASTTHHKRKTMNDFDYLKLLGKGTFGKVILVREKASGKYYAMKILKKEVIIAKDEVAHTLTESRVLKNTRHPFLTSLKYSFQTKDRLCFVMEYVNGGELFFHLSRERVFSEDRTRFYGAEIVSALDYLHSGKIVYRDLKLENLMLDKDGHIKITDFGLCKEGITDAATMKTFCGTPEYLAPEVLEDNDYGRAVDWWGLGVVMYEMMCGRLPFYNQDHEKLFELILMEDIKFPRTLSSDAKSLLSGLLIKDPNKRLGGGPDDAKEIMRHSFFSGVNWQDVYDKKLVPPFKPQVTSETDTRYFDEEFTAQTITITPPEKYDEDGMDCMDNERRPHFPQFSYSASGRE

[9] = target: Serine/threonine-protein kinase BRSK1 (Homo sapiens) (UniProt Q8TDC3); assay: Inhibition of BRSK1 (unknown origin) at 0.49 uM relative to control
[10] = tested on: Epidermal growth factor receptor (Homo sapiens), P00533 [L858R,T790M]; assay: Inhibition of EGFR T790M/L858R double mutant (unknown origin) at 0.49 uM relative to control
Epidermal growth factor receptor (Homo sapiens), P00533 [L858R,T790M], sequence (P00533 whole entry T790M/L858R, looked up, canonical isoform): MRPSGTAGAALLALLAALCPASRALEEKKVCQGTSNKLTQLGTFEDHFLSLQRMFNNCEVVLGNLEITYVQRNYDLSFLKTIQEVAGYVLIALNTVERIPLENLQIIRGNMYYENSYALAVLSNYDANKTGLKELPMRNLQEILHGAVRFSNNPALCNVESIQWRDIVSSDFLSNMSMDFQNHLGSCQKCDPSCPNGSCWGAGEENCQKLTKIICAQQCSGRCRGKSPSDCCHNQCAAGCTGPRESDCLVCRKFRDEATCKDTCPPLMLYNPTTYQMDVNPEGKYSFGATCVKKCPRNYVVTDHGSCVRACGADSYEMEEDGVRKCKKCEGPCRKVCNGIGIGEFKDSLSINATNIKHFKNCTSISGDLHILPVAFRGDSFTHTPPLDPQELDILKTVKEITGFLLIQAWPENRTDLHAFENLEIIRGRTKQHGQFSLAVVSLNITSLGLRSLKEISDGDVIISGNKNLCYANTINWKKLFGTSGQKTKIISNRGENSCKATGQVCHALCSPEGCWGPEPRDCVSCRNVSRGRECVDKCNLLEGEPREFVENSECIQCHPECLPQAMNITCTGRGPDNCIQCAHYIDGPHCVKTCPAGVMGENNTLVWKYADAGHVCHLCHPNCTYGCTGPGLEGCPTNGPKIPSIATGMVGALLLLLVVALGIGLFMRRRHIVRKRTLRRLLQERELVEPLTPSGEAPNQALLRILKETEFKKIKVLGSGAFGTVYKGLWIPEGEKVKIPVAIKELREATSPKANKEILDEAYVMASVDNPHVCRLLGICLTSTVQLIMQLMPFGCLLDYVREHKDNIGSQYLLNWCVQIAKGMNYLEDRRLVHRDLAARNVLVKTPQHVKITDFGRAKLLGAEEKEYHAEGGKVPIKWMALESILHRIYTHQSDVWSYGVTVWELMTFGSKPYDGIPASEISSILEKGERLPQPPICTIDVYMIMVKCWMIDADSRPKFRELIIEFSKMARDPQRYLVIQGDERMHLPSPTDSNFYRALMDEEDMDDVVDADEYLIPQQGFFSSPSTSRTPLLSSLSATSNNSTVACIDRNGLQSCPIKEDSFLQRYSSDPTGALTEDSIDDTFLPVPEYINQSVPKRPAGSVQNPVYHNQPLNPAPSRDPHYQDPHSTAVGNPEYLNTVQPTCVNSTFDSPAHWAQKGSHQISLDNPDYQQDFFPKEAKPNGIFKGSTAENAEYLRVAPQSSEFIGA

[11] = target: Phosphorylase b kinase gamma catalytic chain, skeletal muscle/heart isoform (Homo sapiens) (UniProt Q16816); assay: Inhibition of PhKg1 (unknown origin) at 0.49 uM relative to control
Phosphorylase b kinase gamma catalytic chain, skeletal muscle/heart isoform (Homo sapiens), sequence (Q16816 whole entry, looked up, canonical isoform): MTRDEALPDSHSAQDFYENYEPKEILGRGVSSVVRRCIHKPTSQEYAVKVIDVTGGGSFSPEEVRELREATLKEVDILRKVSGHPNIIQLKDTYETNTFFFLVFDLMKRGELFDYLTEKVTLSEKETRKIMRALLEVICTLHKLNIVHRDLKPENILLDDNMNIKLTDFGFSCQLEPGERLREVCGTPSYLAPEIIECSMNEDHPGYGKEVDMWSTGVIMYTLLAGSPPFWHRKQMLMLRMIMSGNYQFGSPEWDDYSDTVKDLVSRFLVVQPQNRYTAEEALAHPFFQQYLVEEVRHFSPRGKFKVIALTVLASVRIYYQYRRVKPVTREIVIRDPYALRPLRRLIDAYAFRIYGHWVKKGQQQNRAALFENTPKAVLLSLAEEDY

[12] = tested on: Fibroblast growth factor receptor 4 (Homo sapiens), P22455 [V550L]; assay: Inhibition of FGFR4 V550L mutant (unknown origin) at 0.49 uM relative to control
[13] = target: Tyrosine-protein kinase Yes (Homo sapiens) (UniProt P07947); assay: Inhibition of Yes (unknown origin) at 0.49 uM relative to control
Tyrosine-protein kinase Yes (Homo sapiens), sequence (P07947 2-543 limits assumed): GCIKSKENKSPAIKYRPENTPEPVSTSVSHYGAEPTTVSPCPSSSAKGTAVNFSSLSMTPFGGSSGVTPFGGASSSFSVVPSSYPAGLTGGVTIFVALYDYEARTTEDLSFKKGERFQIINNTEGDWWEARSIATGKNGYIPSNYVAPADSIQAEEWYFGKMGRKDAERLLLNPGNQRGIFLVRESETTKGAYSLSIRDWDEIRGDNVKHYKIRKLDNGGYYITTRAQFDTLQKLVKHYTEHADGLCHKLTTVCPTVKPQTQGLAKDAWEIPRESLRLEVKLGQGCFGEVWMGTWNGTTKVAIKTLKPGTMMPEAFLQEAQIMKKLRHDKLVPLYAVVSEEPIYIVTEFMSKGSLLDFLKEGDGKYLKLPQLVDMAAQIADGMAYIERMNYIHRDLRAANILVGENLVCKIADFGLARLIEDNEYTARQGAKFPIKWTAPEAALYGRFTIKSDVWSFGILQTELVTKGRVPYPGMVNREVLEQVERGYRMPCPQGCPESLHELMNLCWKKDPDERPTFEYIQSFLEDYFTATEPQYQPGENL

[14] = target: T2, Calcium/calmodulin-dependent protein kinase type IV (Homo sapiens) (UniProt Q16566); assay: Inhibition of CAMK4 (unknown origin) at 0.49 uM relative to control
T2 sequence (whole entry): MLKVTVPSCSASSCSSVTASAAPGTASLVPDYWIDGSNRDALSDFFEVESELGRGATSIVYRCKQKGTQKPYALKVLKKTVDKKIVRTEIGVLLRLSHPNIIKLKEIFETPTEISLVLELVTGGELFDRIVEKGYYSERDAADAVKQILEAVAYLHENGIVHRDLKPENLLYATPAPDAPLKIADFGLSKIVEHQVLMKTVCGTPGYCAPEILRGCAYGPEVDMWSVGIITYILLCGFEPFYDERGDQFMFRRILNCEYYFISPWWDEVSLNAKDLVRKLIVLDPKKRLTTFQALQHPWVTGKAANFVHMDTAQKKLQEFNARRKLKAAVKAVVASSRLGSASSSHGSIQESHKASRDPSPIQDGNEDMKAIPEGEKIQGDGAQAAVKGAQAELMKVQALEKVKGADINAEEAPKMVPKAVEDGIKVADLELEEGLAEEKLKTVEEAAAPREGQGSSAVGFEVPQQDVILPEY

[15] = target: Tyrosine-protein kinase Mer (Homo sapiens) (UniProt Q12866); assay: Inhibition of Mer (unknown origin) at 0.45 uM relative to control
[16] = target: Tyrosine-protein kinase Lyn (Homo sapiens) (UniProt P07948); assay: Inhibition of LYN (unknown origin) at 0.45 uM relative to control
[17] = target: Ephrin type-A receptor 8 (Homo sapiens) (UniProt P29322); assay: Inhibition of EPHA8 (unknown origin) at 0.45 uM relative to control
[18] = target: High affinity nerve growth factor receptor (Homo sapiens) (UniProt P04629); assay: Inhibition of TRKA (unknown origin) at 0.45 uM relative to control
[19] = target: Calcium/calmodulin-dependent protein kinase type II subunit beta (Homo sapiens) (UniProt Q13554); assay: Inhibition of CaMK2-beta (unknown origin) at 0.45 uM relative to control
Calcium/calmodulin-dependent protein kinase type II subunit beta (Homo sapiens), sequence (Q13554 whole entry): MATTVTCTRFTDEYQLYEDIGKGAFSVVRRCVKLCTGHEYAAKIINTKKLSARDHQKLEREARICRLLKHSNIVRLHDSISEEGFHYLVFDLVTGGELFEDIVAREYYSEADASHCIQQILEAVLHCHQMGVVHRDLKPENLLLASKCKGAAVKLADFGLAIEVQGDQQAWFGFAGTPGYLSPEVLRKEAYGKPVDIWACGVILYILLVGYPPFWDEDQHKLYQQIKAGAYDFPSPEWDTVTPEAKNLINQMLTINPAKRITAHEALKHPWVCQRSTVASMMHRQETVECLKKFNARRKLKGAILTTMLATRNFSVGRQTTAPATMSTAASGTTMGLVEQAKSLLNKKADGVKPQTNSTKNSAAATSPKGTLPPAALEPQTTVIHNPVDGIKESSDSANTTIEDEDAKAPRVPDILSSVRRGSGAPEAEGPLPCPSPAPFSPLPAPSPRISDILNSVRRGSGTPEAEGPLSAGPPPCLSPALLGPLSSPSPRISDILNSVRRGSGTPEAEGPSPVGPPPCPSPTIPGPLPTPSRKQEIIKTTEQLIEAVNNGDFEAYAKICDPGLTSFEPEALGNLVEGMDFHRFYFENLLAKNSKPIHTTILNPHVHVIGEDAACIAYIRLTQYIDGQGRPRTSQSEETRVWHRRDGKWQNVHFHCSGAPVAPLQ

[20] = target: Aurora kinase C (Homo sapiens) (UniProt Q9UQB9); assay: Inhibition of AurC (unknown origin) at 0.45 uM relative to control
[21] = Clearance in C57BL/6J mouse at 30 mg/kg, iv by LC-MS/MS analysis; type: ADME, organism-based; conditions: in vivo
Outline: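 C57BL/6J mice got a single 30 mg/kg intravenous dose as a solution in 92 mM SBE7-β-CyD. The value is the average of two animals.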

Ephrin type-A receptor 8 (Homo sapiens), sequence (P29322 whole entry): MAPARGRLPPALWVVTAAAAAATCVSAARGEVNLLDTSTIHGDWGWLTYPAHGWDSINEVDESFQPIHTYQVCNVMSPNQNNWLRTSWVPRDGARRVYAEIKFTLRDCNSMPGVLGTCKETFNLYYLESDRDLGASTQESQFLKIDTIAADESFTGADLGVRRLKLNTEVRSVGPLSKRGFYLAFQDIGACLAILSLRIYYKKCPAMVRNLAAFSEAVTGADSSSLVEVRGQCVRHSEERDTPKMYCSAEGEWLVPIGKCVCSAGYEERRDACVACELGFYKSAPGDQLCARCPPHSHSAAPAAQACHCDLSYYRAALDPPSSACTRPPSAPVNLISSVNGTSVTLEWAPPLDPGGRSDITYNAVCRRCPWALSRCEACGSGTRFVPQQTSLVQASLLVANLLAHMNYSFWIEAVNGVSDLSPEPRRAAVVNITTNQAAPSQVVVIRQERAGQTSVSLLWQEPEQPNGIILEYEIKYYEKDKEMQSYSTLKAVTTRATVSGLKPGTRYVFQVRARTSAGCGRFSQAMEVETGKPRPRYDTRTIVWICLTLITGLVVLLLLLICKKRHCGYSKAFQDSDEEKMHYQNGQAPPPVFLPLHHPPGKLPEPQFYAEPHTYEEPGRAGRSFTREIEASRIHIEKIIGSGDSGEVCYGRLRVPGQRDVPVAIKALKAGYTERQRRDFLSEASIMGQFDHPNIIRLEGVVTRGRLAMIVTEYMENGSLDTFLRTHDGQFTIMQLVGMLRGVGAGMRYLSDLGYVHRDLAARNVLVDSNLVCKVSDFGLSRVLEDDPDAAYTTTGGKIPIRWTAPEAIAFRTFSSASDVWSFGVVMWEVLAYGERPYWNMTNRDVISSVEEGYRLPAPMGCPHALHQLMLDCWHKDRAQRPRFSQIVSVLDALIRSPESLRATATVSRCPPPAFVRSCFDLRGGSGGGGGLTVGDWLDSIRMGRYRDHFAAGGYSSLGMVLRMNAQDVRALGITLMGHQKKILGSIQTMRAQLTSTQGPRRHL

Cc1[nH]nc(C2CC2)c1-c1ccc2c(NC(=O)C3CC3)noc2c1
inhibition [1]: 11.3% | inhibition [2]: -2.7% | inhibition [3]: -0.7% | inhibition [4]: 3.7% | inhibition [5]: 1.7% | inhibition [6]: -4.3% | inhibition [7]: 5% | inhibition [8]: 7.3% | inhibition [9]: 1.7% | inhibition [10]: -1% | inhibition [11]: 2.3% | inhibition [12]: 4% | inhibition [13]: -8% | inhibition [14]: 2.3%

Cc1n[nH]c(C)c1-c1ccc2c(NC(=O)c3ccc(N4CCN(C)CC4)cc3)n[nH]c2c1
inhibition [15]: 0.7% | inhibition [16]: 32.3% | inhibition [17]: 3.7% | inhibition [18]: 93.7% | inhibition [19]: -0.3% | inhibition [20]: -1%

COC(=O)Nc1noc2cc(-c3c(-c4ccccn4)n[nH]c3C)ccc12
clearance [21]: 14.5 mL/min/kg
